# ChEMBL document CHEMBL4334447, “Discovery of 4-Aminoquinoline-3-carboxamide Derivatives as Potent Reversible Bruton's Tyrosine Kinase Inhibitors for the Treatment of Rheumatoid Arthritis” (J Med Chem, 2019)
# Columns and labels:
# [1] = Kinetic aqueous solubility of the compound in pH 7.4 phosphate buffered saline incubated for 24 hrs under shaking condition by HPLC analysis; assay type: physicochemical; settings: read-out: Kinetic_solubility
# Method in brief: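 Dry powder shaken 24 h at 25 °C in 0.1 M phosphate buffer, pH 7.4, then filtered through a 0.45 µm membrane. Concentration determined by HPLC against a standard of the compound in DMSO. Mean of three separate assays in triplicate.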
# [2] = target: Tyrosine-protein kinase BTK (Homo sapiens, UniProt Q06187); experiment: Reversible inhibition of FAM-labeled peptide binding to full-length human N-terminal GST-tagged BTK (2 to 659 residues) expressed in baculovirus infected Sf21 insect cells at preincubated for 10 mins followed by FAM-labeled peptide addition and measured by off-chip mobility shift assay
# Chain of Tyrosine-protein kinase BTK (Q06187 whole entry, the tested form may be a part): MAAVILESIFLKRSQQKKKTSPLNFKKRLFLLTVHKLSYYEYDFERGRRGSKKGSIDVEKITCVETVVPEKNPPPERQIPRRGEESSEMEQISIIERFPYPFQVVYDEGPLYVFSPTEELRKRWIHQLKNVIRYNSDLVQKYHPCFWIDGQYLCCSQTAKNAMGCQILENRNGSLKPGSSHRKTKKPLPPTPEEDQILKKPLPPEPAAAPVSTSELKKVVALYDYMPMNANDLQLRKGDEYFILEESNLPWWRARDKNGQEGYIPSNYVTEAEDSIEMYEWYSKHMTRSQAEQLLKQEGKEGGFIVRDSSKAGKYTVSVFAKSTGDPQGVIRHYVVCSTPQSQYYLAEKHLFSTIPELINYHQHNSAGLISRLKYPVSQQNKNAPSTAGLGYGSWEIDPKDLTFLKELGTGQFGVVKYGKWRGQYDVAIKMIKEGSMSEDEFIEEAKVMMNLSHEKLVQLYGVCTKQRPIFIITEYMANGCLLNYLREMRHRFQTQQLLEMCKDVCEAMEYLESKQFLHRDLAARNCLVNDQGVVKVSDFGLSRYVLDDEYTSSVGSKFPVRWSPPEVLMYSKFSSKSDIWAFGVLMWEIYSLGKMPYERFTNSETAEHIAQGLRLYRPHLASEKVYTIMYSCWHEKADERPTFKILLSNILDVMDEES
# [3] = Toxicity in complete freund's adjuvant-induced DBA/1 mouse arthritis model assessed as effect on appetite at 0.2 mg/kg, po qd administered starting from 29 day post-CFA challenge and measured on day 29, 33, 36, 40 and 43; assay type: organism-based; settings: in vivo, 696 h
# Method in brief: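 CIA in male DBA/1 mice: intradermal bovine type II collagen in CFA on day 0, collagen II in IFA boost on day 20. Randomized on day 29 and given oral doses once daily (n=6 per group) alongside vehicle and naive groups. Body weights recorded over the study days.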
solubility kinetic at 24 h [1],IC50 [2],Structure (SMILES),Activity [3]
10.5 µg/mL,0.0728 µM,Cc1cc2cn[nH]c2cc1-c1cccc2c(N)c(C(N)=O)cnc12,
,,C[C@@H]1C[C@H]2[C@@H]3CCC4=CC(=O)C=C[C@]4(C)[C@@]3(F)[C@@H](O)C[C@]2(C)[C@@]1(O)C(=O)CO [DEXAMETHASONE],Toxic
5.2 µg/mL,0.0116 µM,Cc1cc2cn[nH]c2cc1-c1ccc(F)c2c(N)c(C(N)=O)cnc12,
